Data as given in ChEMBL document CHEMBL5247578, “Effective synthesis of benzimidazoles-imidazo[1,2-a]pyrazine conjugates: A comparative study of mono-and bis-benzimidazoles for antitumor activity” (Eur J Med Chem, 2019).

Legend:
SNB-19 = experiment: Antiproliferative activity against human SNB-19 cells assessed as cell growth inhibition at 10 uM incubated for 48 hrs by sulforhodamine B assay relative to control; type: functional
Summary of the method: (§1)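 NCI-60 single-dose screen at 10^-5 M. Cells grown in RPMI 1640 with 5% FBS and 2 mM L-glutamine, plated at 5,000–40,000 cells/well, and preincubated 24 h. Drug (DMSO stock) added and incubated 48 h at 37 °C, 5% CO2. Adherent cells fixed with cold TCA, stained with 0.4% SRB in 1% acetic acid, dye solubilized in 10 mM trizma base, A515 read. Percent growth taken against time-zero and untreated control.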

HOP-62 = experiment: Antiproliferative activity against human HOP-62 cells assessed as cell growth inhibition at 10 uM incubated for 48 hrs by sulforhodamine B assay relative to control; type: functional
Summary of the method: (§2)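 NCI-60 one-dose prescreen at 10^-5 M. Cells grown in RPMI 1640 with 5% FBS and 2 mM glutamine, preincubated 24 h, then exposed 48 h at 37 °C. Adherent lines TCA-fixed, SRB-stained, A515 read. Growth percent relative to time-zero and control; negative values mean cell kill.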

HL-60 = experiment: Antiproliferative activity against human HL-60 cells assessed as cell growth inhibition at 10 uM incubated for 48 hrs by sulforhodamine B assay relative to control; type: functional; summary of the method: as §2
SNB-75 = experiment: Antiproliferative activity against human SNB-75 cells assessed as cell growth inhibition at 10 uM incubated for 48 hrs by sulforhodamine B assay relative to control; type: functional; summary of the method: as §1
[1] = n-Octanol/phosphate buffer partition coefficient, logP of the compound at pH 7.4 incubated for 85 mins by shake-flask method; type: physicochemical
Summary of the method: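 Octanol–water partition by shake-flask: n-octanol with 0.15 M phosphate buffer pH 7.4 at 10:1 volumes. Buffer-phase absorbance read before mixing, then shaken 50 min and centrifuged at 2500 rpm for 35 min. Buffer absorbance read again; P = (Ai−Af)/Af × Vw/Vo.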

OVCAR-8 = experiment: Antiproliferative activity against human OVCAR-8 cells assessed as cell growth inhibition at 10 uM incubated for 48 hrs by sulforhodamine B assay relative to control; type: functional; summary of the method: as §1
HCT-116 = experiment: Antiproliferative activity against human HCT-116 cells assessed as cell growth inhibition at 10 uM incubated for 48 hrs by sulforhodamine B assay relative to control; type: functional; summary of the method: as §2
UACC-62 = experiment: Antiproliferative activity against human UACC-62 cells assessed as cell growth inhibition at 10 uM incubated for 48 hrs by sulforhodamine B assay relative to control; type: functional; summary of the method: as §1
KM12 = experiment: Antiproliferative activity against human KM12 cells assessed as cell growth inhibition at 10 uM incubated for 48 hrs by sulforhodamine B assay relative to control; type: functional; summary of the method: as §1
SK-MEL-2 = experiment: Antiproliferative activity against human SK-MEL-2 cells assessed as cell growth inhibition at 10 uM incubated for 48 hrs by sulforhodamine B assay relative to control; type: functional; summary of the method: as §1
MDA-MB-231 = experiment: Antiproliferative activity against human MDA-MB-231 cells assessed as cell growth inhibition at 10 uM incubated for 48 hrs by sulforhodamine B assay relative to control; type: functional; summary of the method: as §1
HT-29 = experiment: Antiproliferative activity against human HT-29 cells assessed as cell growth inhibition at 10 uM incubated for 48 hrs by sulforhodamine B assay relative to control; type: functional; summary of the method: as §1
SN12C = experiment: Antiproliferative activity against human SN12C cells assessed as cell growth inhibition at 10 uM incubated for 48 hrs by sulforhodamine B assay relative to control; type: functional; summary of the method: as §1
COLO 205 = experiment: Antiproliferative activity against human COLO 205 cells assessed as cell growth inhibition at 10 uM incubated for 48 hrs by sulforhodamine B assay relative to control; type: functional
Summary of the method: (§3)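 Single-dose NCI-60 prescreen at 10^-5 M. Cells in RPMI 1640 with 5% FBS and 2 mM L-glutamine, seeded 5,000–40,000 cells/well with 24 h preincubation, then drug exposure for 48 h at 37 °C under 5% CO2. Growth read by SRB staining of TCA-fixed cells at 515 nm against time-zero and untreated controls. Negative growth values denote cell kill.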

CAKI-1 = experiment: Antiproliferative activity against human CAKI-1 cells assessed as cell growth inhibition at 10 uM incubated for 48 hrs by sulforhodamine B assay relative to control; type: functional; summary of the method: as §3
SF-295 = experiment: Antiproliferative activity against human SF-295 cells assessed as cell growth inhibition at 10 uM incubated for 48 hrs by sulforhodamine B assay relative to control; type: functional; summary of the method: as §1
UO-31 = experiment: Antiproliferative activity against human UO-31 cells assessed as cell growth inhibition at 10 uM incubated for 48 hrs by sulforhodamine B assay relative to control; type: functional; summary of the method: as §1
DU-145 = experiment: Antiproliferative activity against human DU-145 cells assessed as cell growth inhibition at 10 uM incubated for 48 hrs by sulforhodamine B assay relative to control; type: functional; summary of the method: as §2
SR = experiment: Antiproliferative activity against human SR cells assessed as cell growth inhibition at 10 uM incubated for 48 hrs by sulforhodamine B assay relative to control; type: functional; summary of the method: as §1
OVCAR-3 = experiment: Antiproliferative activity against human OVCAR-3 cells assessed as cell growth inhibition at 10 uM incubated for 48 hrs by sulforhodamine B assay relative to control; type: functional; summary of the method: as §1
MDA-MB-435 = experiment: Antiproliferative activity against human MDA-MB-435 cells assessed as cell growth inhibition at 10 uM incubated for 48 hrs by sulforhodamine B assay relative to control; type: functional; summary of the method: as §1
TK-10 = experiment: Antiproliferative activity against human TK-10 cells assessed as cell growth inhibition at 10 uM incubated for 48 hrs by sulforhodamine B assay relative to control; type: functional; summary of the method: as §1
BT-549 = experiment: Antiproliferative activity against human BT-549 cells assessed as cell growth inhibition at 10 uM incubated for 48 hrs by sulforhodamine B assay relative to control; type: functional; summary of the method: as §3
HCC 2998 = experiment: Antiproliferative activity against human HCC 2998 cells assessed as cell growth inhibition at 10 uM incubated for 48 hrs by sulforhodamine B assay relative to control; type: functional; summary of the method: as §2
SK-OV-3 = experiment: Antiproliferative activity against human SK-OV-3 cells assessed as cell growth inhibition at 10 uM incubated for 48 hrs by sulforhodamine B assay relative to control; type: functional; summary of the method: as §1
SK-MEL-28 = experiment: Antiproliferative activity against human SK-MEL-28 cells assessed as cell growth inhibition at 10 uM incubated for 48 hrs by sulforhodamine B assay relative to control; type: functional; summary of the method: as §1
UACC-257 = experiment: Antiproliferative activity against human UACC-257 cells assessed as cell growth inhibition at 10 uM incubated for 48 hrs by sulforhodamine B assay relative to control; type: functional; summary of the method: as §1
K562 = experiment: Antiproliferative activity against human K562 cells assessed as cell growth inhibition at 10 uM incubated for 48 hrs by sulforhodamine B assay relative to control; type: functional; summary of the method: as §1

SMILES | inhibition at 10 µM (SNB-19) | inhibition at 10 µM (HL-60) | inhibition at 10 µM (SNB-75) | logD at 1.417 h [1] | inhibition at 10 µM (OVCAR-8) | inhibition at 10 µM (HCT-116) | inhibition at 10 µM (UACC-62) | inhibition at 10 µM (KM12) | inhibition at 10 µM (SK-MEL-2) | inhibition at 10 µM (MDA-MB-231) | inhibition at 10 µM (HT-29) | inhibition at 10 µM (SN12C) | inhibition at 10 µM (SF-295) | inhibition at 10 µM (UO-31) | inhibition at 10 µM (DU-145) | inhibition at 10 µM (SR) | inhibition at 10 µM (OVCAR-3) | inhibition at 10 µM (MDA-MB-435) | inhibition at 10 µM (BT-549) | inhibition at 10 µM (SK-OV-3) | other results
Cc1cccc(-c2cn3ccnc3c(-c3ccc4ncn(Cc5ccccc5)c4c3)n2)c1 | 2.58% | 18.2% | 21.7% | 2.16 | 11.5% | 36.7% | 2.46% | 22.1% | 6.34% | 28.4% | 42% | 4.72% | 14.3% | 41.7% | 14.2% | 11% | 13.9% | 0.94% |  |  | inhibition at 10 µM (HOP-62): 9.68%; inhibition at 10 µM (COLO 205): 11.3%; inhibition at 10 µM (CAKI-1): 24.8%
CCc1ccc(-c2cn3ccnc3c(-c3ccc4ncn(Cc5ccccc5)c4c3)n2)cc1 | 20.9% | 39.6% | 29.3% | 1.96 | 30.8% | 61.2% | 24.9% | 45.7% | 14.8% | 43.2% | 68.8% | 22.5% | 51.2% | 57.9% | 19.1% | 49.9% | 31.2% | 50.9% | 15.9% | 0.55% | inhibition at 10 µM (HOP-62): 17.9%; inhibition at 10 µM (TK-10): 15.5%; inhibition at 10 µM (COLO 205): 34.2%; inhibition at 10 µM (CAKI-1): 47.9%; inhibition at 10 µM (HCC 2998): 25.2%; inhibition at 10 µM (SK-MEL-28): 19.1%
Brc1ccc(-c2cn3ccnc3c(-c3ccc4ncn(C5CCCCC5)c4c3)n2)cc1 | 18.3% | 23.2% | 34.5% | 1.73 | 13.2% | 31.2% | 46.9% | 23.3% | 24.1% | 22.8% | 20.9% | 18.4% | 41.3% | 42.9% | 5.66% | 60.6% | 26.3% | 58.4% | 35.1% | 6.44% | inhibition at 10 µM (UACC-257): 7.3%; inhibition at 10 µM (K562): 59%; inhibition at 10 µM (SK-MEL-28): 28.3%
c1ccc2c(-c3cn4ccnc4c(-c4ccc5ncn(C6CCCCC6)c5c4)n3)cccc2c1 | 9.08% | 38.9% | 16.5% | 1.44 |  | 17.9% | 16.7% | 11.1% | 2.3% | 20.8% | 4.11% | 11.7% | 6.34% | 23% | 5.1% | 6.92% | 2.38% |  |  |  | inhibition at 10 µM (HOP-62): 19.6%; inhibition at 10 µM (K562): 30.9%; inhibition at 10 µM (CAKI-1): 25.1%; inhibition at 10 µM (HCC 2998): 2.23%
Clc1ccc(-c2cn3ccnc3c(-c3ccc4ncn(C5CCCCC5)c4c3)n2)cc1 | 15.8% | 15.6% | 31.1% | 1.51 | 3.78% | 7.34% | 30.5% | 10.6% | 10.9% | 15.3% | 16.4% | 13.5% | 14.5% | 36.1% |  | 18.5% | 10.8% | 36.7% | 23.8% | 6.14% | inhibition at 10 µM (UACC-257): 5.44%; inhibition at 10 µM (K562): 44.5%; inhibition at 10 µM (SK-MEL-28): 12.1%
c1ccc(-c2cn3ccnc3c(-c3ccc4ncn(C5CCCCC5)c4c3)n2)cc1 | 22.9% | 67.1% | 44.4% | 1.74 | 63.9% | 59.5% | 65.7% | 49% | 16.5% | 41.5% | 48.3% | 28.8% | 39.8% | 55.1% | 29.3% | 59.8% | 41.8% | 28.7% | 57.1% | 7.52% | inhibition at 10 µM (UACC-257): 5.22%; inhibition at 10 µM (TK-10): 2.26%; inhibition at 10 µM (K562): 70.6%; inhibition at 10 µM (COLO 205): 20.7%; inhibition at 10 µM (SK-MEL-28): 18%
